Activity calls are given as the source filed them. The rule behind the calls is not given here.
Each compound was assayed against Protein arginine N-methyltransferase 6 (Homo sapiens, UniProt Q96LA8) (assay: Inhibition of His6x-tagged PRMT6-mediated arginine methylation expressed in Escherichia coli BL21 (DE3) using H3(1-31) peptide and [14C]-SAM by scintillation counting).
In short: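 His6x-PRMT6 from E. coli BL21(DE3), Ni-NTA purified; 0.5 μM enzyme, 10 μM H3(1-31), 5 μM [14C]-SAM and varied inhibitor at 30 °C in HEPES pH 8.0 buffer with DTT, EDTA, NaCl; 5 min preincubation before enzyme. Product captured on P81 paper, counted by liquid scintillation; IC50 taken at half-maximal activity.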

Protein arginine N-methyltransferase 6, sequence (Q96LA8 whole entry): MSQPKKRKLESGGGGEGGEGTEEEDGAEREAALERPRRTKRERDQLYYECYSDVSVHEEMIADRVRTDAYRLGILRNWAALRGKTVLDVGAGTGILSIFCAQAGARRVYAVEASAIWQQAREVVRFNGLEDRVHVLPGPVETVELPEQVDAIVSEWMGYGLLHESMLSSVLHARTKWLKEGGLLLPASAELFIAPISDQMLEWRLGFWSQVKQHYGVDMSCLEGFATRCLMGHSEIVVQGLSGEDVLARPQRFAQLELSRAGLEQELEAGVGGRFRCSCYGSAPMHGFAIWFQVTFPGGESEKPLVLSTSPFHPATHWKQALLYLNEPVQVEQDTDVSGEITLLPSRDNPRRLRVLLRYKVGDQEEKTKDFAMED

Structure (SMILES)	IC50
CC(=O)Nc1ccc(/N=N/c2c(S(=O)(=O)O)cc3cc(NC(=O)Nc4ccc5c(O)c(/N=N/c6ccccc6)c(S(=O)(=O)O)cc5c4)ccc3c2O)cc1	39.2 µM

These compounds were tested against T1, Protein arginine N-methyltransferase 1 (Homo sapiens, UniProt Q99873) (assay: Inhibition of His6x-tagged PRMT1-mediated protein arginine methylation expressed in Escherichia coli BL21 (DE3) using GAR R4 peptide and [14C]-AdoMet by scintillation counting).
Target sequence in this assay (Q99873 whole entry): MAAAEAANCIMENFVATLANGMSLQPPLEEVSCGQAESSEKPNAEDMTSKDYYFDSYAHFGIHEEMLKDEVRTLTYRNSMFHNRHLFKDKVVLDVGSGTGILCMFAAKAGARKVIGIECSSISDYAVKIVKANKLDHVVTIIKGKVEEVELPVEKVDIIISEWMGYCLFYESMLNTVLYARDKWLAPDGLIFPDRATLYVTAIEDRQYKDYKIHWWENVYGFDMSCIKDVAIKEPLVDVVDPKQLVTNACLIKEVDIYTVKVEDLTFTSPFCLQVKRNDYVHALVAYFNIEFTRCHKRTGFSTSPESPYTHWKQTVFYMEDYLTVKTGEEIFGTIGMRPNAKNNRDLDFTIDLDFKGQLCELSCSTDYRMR

Structure (SMILES)	IC50
Cc1ccc(C(=O)Nc2ccc(S(=O)(=O)O)c3cc(S(=O)(=O)O)cc(S(=O)(=O)O)c23)cc1NC(=O)c1cccc(NC(=O)Nc2cccc(C(=O)Nc3cc(C(=O)Nc4ccc(S(=O)(=O)O)c5cc(S(=O)(=O)O)cc(S(=O)(=O)O)c45)ccc3C)c2)c1 [SURAMIN]	1010 µM
O=S(=O)(O)c1cc(O)c2c(/N=N/c3c(S(=O)(=O)O)cc4cc(S(=O)(=O)O)cc(O)c4c3O)cc(S(=O)(=O)O)cc2c1	463 µM

What follows are compounds tested against T1, Protein arginine N-methyltransferase 1 (assay: Inhibition of His6x-tagged PRMT1-mediated arginine methylation expressed in Escherichia coli BL21 (DE3) assessed as residual activity at 100 uM using H4(1-20) and [14C]-AdoMet by scintillation counting; values are per cent of control).
Target sequence in this assay (Q99873 whole entry, looked up): as the sequence (Q99873 whole entry) above

Structure (SMILES)	residual activity
O=C(Nc1cccc2c(S(=O)(=O)O)cccc12)c1ccccc1	86.9%
CC(=O)Nc1ccc2cc(S(=O)(=O)O)cc(OS(=O)(=O)c3ccccc3)c2c1	71.4%

These compounds were tested against T1, Protein arginine N-methyltransferase 1 (assay: Inhibition of His6x-tagged PRMT1-mediated arginine methylation expressed in Escherichia coli BL21 (DE3) assessed as residual activity at 500 uM using H4(1-20) and [14C]-AdoMet by scintillation counting).
Target sequence in this assay (Q99873 whole entry, looked up): as the sequence (Q99873 whole entry) above

inhibition	Structure (SMILES)
inactive	CCOC(=O)c1ccc(N2C(=O)CC(Sc3ccccc3C(=O)O)C2=O)cc1 (stereo not given)
inactive	COc1ccc(S(=O)(=O)Oc2ccc3ccccc3c2)c2ccccc12
inactive	O=Cc1ccc(OS(=O)(=O)c2ccc3ccccc3c2)c(Br)c1
inactive	CCOc1cc(C=O)cc(Br)c1OS(=O)(=O)c1ccc2ccccc2c1
inactive	CCOc1cc(C=O)ccc1OS(=O)(=O)c1ccc2ccccc2c1
inactive	NS(=O)(=O)c1ccc(CNc2ccnc3cc4ccccc4cc23)cc1

Second part, the compound before the results:

Structure (SMILES)	inhibition
Nc1cc(S(=O)(=O)O)cc2cccc(S(=O)(=O)O)c12	inactive
O=S(=O)(Oc1cccc2c(OS(=O)(=O)c3ccccc3)cccc12)c1ccccc1	inactive
O=S(=O)(Nc1ccccc1)c1cc(S(=O)(=O)Nc2ccccc2)c2cc(O)ccc2c1	inactive
COc1cc(C=O)cc(I)c1OS(=O)(=O)c1ccc2ccccc2c1	inactive
NS(=O)(=O)c1ccc2c(O)cc(S(N)(=O)=O)cc2c1	inactive
CCOc1ccc(S(=O)(=O)NCCNS(=O)(=O)c2ccc(OCC)c3ccccc23)c2ccccc12	inactive
O=S(=O)(O)c1cc(O)c2c(S(=O)(=O)O)cc(S(=O)(=O)O)cc2c1	inactive
COc1ccc(S(=O)(=O)Nc2ccc(S(=O)(=O)Nc3cccc4ccccc34)cc2)cc1OC	inactive
CC(=O)Nc1cc([N+](=O)[O-])c(N(C)S(=O)(=O)c2ccccc2)c2ccccc12	inactive
O=S(=O)(Oc1c(Br)cc(Br)cc1Br)c1ccc2ccccc2c1	inactive
CNc1ccc2c(O)cc(S(=O)(=O)O)cc2c1	inactive

The compounds below were run against T2, Histone acetyltransferase p300 (Homo sapiens, UniProt Q09472) (assay: Inhibition of HAT p300-mediated […] using H4(1-20) and [14C]-acetyl CoA by scintillation counting).
T2 sequence (Q09472 whole entry, the tested form may be a part): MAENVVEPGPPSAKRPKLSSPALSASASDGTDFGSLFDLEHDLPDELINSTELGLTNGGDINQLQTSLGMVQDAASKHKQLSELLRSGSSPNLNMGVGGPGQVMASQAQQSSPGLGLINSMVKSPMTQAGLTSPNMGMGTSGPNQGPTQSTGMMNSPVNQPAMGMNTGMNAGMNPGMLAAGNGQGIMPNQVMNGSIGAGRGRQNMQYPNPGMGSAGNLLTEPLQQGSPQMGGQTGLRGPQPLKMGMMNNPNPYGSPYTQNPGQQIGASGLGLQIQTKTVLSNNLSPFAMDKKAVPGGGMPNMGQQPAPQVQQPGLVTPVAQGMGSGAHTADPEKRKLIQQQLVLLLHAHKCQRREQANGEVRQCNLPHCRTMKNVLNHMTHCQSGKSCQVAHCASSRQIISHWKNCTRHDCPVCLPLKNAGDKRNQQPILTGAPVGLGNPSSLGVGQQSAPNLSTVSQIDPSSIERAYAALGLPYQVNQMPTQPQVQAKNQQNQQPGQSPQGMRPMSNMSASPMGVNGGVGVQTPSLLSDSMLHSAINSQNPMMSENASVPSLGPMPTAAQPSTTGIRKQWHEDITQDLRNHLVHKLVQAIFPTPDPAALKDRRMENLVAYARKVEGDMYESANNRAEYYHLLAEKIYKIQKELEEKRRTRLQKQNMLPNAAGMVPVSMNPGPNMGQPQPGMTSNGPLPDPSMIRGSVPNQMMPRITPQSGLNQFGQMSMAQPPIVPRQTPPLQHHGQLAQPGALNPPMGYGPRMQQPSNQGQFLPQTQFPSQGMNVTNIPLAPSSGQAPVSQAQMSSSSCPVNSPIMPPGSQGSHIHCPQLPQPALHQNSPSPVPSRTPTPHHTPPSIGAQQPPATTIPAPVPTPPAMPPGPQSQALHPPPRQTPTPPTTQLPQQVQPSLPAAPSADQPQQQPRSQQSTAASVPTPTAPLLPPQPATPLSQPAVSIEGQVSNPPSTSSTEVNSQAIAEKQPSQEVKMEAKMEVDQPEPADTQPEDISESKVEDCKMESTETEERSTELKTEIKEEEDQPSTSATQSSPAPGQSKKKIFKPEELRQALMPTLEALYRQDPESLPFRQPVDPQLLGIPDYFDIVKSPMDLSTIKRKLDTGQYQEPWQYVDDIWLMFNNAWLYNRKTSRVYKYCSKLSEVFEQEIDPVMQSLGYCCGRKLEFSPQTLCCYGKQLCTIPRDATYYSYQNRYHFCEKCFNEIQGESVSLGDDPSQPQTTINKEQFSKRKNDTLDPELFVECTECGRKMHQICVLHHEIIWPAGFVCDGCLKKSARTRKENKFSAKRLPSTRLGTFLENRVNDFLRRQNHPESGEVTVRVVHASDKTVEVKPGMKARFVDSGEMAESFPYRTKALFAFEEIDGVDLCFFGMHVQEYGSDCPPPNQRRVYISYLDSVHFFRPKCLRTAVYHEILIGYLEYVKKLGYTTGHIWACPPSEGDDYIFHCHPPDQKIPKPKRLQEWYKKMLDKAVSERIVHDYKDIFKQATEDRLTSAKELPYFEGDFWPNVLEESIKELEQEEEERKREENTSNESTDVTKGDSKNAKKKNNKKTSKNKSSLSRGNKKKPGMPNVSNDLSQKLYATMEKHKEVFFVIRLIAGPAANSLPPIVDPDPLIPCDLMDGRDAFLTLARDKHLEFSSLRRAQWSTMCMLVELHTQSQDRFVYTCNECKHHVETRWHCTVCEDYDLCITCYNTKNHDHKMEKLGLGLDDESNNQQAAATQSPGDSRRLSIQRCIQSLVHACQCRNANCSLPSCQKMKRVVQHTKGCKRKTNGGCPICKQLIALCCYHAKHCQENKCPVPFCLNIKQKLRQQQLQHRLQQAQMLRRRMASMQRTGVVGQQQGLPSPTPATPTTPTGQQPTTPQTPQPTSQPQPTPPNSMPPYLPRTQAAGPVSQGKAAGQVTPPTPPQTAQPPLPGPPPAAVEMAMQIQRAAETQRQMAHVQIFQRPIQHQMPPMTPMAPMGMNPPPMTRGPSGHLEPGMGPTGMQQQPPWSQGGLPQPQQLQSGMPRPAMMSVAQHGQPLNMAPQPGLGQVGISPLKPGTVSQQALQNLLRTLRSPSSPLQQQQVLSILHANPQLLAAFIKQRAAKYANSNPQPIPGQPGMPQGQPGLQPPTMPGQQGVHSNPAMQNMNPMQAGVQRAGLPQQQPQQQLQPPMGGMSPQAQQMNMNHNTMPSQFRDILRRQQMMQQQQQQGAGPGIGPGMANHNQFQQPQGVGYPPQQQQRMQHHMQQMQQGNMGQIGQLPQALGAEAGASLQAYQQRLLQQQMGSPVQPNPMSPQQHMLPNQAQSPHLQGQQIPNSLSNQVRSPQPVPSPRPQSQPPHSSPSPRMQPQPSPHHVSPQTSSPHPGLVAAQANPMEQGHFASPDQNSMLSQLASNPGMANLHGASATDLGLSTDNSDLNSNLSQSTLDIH
In short: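 Recombinant p300 HAT domain (1287-1666), 20 nM, with 10 μM H4(1-20) and 10 μM [14C]-acetyl CoA plus increasing inhibitor in 50 mM HEPES pH 8.0, 50 mM NaCl, 0.5 mM DTT, 1 mM EDTA; 10 min at 30 °C. Quenched on P81 filter paper, acetylated product counted by liquid scintillation; fractional activity plotted against inhibitor concentration.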

Structure (SMILES)	IC50
O=C(Nc1ccc2c(O)cc(S(=O)(=O)O)cc2c1)Nc1ccc2c(O)cc(S(=O)(=O)O)cc2c1	118 µM
CC(=O)Nc1ccc(/N=N/c2c(S(=O)(=O)O)cc3cc(NC(=O)Nc4ccc5c(O)c(/N=N/c6ccccc6)c(S(=O)(=O)O)cc5c4)ccc3c2O)cc1	21.3 µM

What follows are compounds tested against T3, Histone-arginine methyltransferase CARM1 (Mus musculus, UniProt Q9WVG6) (assay: Inhibition of mouse GST-tagged CARM1-mediated arginine methylation expressed in Escherichia coli BL21 (DE3) using H3(1-31) and [14C]-SAM by scintillation counting).
T3 sequence (Q9WVG6 whole entry): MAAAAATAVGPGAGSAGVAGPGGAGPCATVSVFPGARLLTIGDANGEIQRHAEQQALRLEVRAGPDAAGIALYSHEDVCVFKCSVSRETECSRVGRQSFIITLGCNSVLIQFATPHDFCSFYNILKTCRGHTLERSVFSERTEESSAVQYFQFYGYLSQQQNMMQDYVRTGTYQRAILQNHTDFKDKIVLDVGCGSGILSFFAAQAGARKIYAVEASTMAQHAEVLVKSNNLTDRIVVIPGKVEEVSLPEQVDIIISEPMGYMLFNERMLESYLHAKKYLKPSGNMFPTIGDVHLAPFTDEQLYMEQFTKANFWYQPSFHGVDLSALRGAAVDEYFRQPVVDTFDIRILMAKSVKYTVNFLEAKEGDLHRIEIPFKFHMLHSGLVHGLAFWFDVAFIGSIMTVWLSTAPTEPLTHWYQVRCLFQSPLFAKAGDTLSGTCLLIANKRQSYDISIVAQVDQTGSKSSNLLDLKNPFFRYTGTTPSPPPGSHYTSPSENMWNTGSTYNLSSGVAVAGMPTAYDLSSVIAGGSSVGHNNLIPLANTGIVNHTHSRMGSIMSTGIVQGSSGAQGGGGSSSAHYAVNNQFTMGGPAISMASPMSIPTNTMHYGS
In short: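 GST-tagged mouse CARM1 from E. coli BL21(DE3), glutathione-agarose purified; 5 μM enzyme, 1 mM H3(1-31), 30 μM [14C]-SAM, inhibitor up to 500 μM, 30 °C in 50 mM HEPES pH 8.0, 0.5 mM DTT, 1 mM EDTA, 50 mM NaCl. P81 filter capture, liquid scintillation counting.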

Structure (SMILES)	IC50
CC(=O)Nc1ccc(/N=N/c2c(S(=O)(=O)O)cc3cc(NC(=O)Nc4ccc5c(O)c(/N=N/c6ccccc6)c(S(=O)(=O)O)cc5c4)ccc3c2O)cc1	2000 µM

The compounds below were run against T1, Protein arginine N-methyltransferase 1 (assay: Inhibition of His6x-tagged PRMT1-mediated protein arginine methylation expressed in Escherichia coli BL21 (DE3) assessed as retained fractional activity of enzyme at 100 uM using H4(1-20) and [14C]-AdoMet by scintillation counting).
Set-up: scale not given: the % may be the effect or the level left
In short: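 His6x-PRMT1 (0.1 μM) with 2 μM H4(1-20) and 5 μM [14C]-AdoMet, compound at 100 μM or absent, 30 °C in 50 mM HEPES pH 8.0, 0.5 mM DTT, 1 mM EDTA, 50 mM NaCl. Substrates and compound preincubated 5 min before enzyme addition. Quenched on P81 paper, NaHCO3 wash, methylated product counted by liquid scintillation.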
Target sequence in this assay (Q99873 whole entry, looked up): as the sequence (Q99873 whole entry) above

Activity	Structure (SMILES)
100%	N#Cc1cccc(C#N)c1Oc1ccc(S(=O)(=O)Nc2ccc(Cl)cc2)cc1
100%	O=C(OC[C@@H]1CO[C@@](Cn2ccnc2)(c2ccc(Cl)cc2Cl)O1)c1ccccc1

Second part, the compound before the results:

Structure (SMILES)	Activity
CCOC(=O)[C@H]1CCCN(S(=O)(=O)c2cc(S(=O)(=O)c3ccccc3)cs2)C1	100%
Cc1ccccc1Nc1nc(-c2ccccc2)c(C(=O)Nc2cccnc2)s1	100%
Cn1c(SCC(=O)Nc2ccccc2)nnc1-c1cncc(C#Cc2ccccc2)c1	100%
O=C1N=c2ccccc2=C1Nc1ccc(Cc2ccc(NC3=c4ccccc4=NC3=O)cc2)cc1	100%

Each compound was assayed against T2, Histone acetyltransferase p300 (assay: Inhibition of HAT p300-mediated […] assessed as residual activity at 1 mM using H4(1-20) and [14C]-acetyl CoA by scintillation counting; values are per cent of control).

Structure (SMILES)	residual activity
N=C(N)c1ccc(/C=C/c2ccc(C(=N)N)cc2)cc1	84%

The compounds below were run against T1, Protein arginine N-methyltransferase 1 (assay: Inhibition of His6x-tagged PRMT1-mediated protein arginine methylation expressed in Escherichia coli BL21 (DE3) using H4(1-20) and [14C]-SAM by scintillation counting).
Target sequence in this assay (Q99873 whole entry): as above

Structure (SMILES)	IC50
Cc1ccc(C(=O)Nc2ccc(S(=O)(=O)O)c3cc(S(=O)(=O)O)cc(S(=O)(=O)O)c23)cc1NC(=O)c1cccc(NC(=O)Nc2cccc(C(=O)Nc3cc(C(=O)Nc4ccc(S(=O)(=O)O)c5cc(S(=O)(=O)O)cc(S(=O)(=O)O)c45)ccc3C)c2)c1 [SURAMIN]	5.33 µM
O=S(=O)(O)c1cc(O)c2c(/N=N/c3c(S(=O)(=O)O)cc4cc(S(=O)(=O)O)cc(O)c4c3O)cc(S(=O)(=O)O)cc2c1	72.1 µM

Each compound was assayed against Protein arginine N-methyltransferase 3 (Homo sapiens, UniProt O60678) (assay: Inhibition of His6x-tagged PRMT3-mediated arginine methylation expressed in Escherichia coli BL21 (DE3) using GAR R4 peptide and [14C]-SAM by scintillation counting).
Protein arginine N-methyltransferase 3, sequence (O60678 whole entry): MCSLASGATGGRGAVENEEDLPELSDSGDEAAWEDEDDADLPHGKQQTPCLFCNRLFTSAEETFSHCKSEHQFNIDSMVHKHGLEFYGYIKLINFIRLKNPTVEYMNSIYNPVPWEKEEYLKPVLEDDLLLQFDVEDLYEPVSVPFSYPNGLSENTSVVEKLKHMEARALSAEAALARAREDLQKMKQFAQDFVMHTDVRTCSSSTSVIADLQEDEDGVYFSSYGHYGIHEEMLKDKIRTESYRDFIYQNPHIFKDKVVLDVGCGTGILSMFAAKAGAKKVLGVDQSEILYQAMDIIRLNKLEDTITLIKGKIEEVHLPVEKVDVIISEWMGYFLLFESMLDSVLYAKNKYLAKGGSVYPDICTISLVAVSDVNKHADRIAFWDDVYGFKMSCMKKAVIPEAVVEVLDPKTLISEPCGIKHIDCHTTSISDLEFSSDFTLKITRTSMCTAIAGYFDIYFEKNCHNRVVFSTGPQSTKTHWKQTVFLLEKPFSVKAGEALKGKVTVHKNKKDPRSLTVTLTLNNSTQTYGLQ
In short: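 His6x-PRMT3 expressed in E. coli BL21(DE3), Ni-NTA purified; 0.1 μM enzyme, 2 μM R4 peptide, 5 μM [14C]-SAM, varied inhibitor, 30 °C in 50 mM HEPES pH 8.0, 0.5 mM DTT, 1 mM EDTA, 50 mM NaCl; 5 min preincubation before enzyme. P81 filter capture, liquid scintillation; IC50 = inhibitor concentration giving half-maximal activity.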

Structure (SMILES)	IC50
CC(=O)Nc1ccc(/N=N/c2c(S(=O)(=O)O)cc3cc(NC(=O)Nc4ccc5c(O)c(/N=N/c6ccccc6)c(S(=O)(=O)O)cc5c4)ccc3c2O)cc1	7.1 µM
